Experimental data from ChEMBL document CHEMBL1146453, “Insecticidal sesquiterpene pyridine alkaloids from Maytenus chiapensis” (J Nat Prod, 2004).
Converted amounts (≈) assume the structure as drawn. The source made the active and inactive calls. The rule behind the calls is not given here.

Tests used:
Spodoptera littoralis [1] = experiment: Antifeedant activity against Spodoptera littoralis L6 larvae assessed as biomass gain relative to control; format: functional; design: concentration or dose not given beside the values
Outline: (§1)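 Sixth-instar S. littoralis larvae reared on artificial diet at 22 ± 1 °C, >70% RH, 16:8 h L:D, dosed orally. Food consumption and biomass gain were recorded. Post-ingestive effects were tested by ANCOVA of biomass gain with food consumption as covariate.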

Spodoptera littoralis [2] = experiment: Antifeedant activity against Spodoptera littoralis L6 larvae assessed as nutritional consumption relative to control; format: functional; design: concentration or dose not given beside the values; outline: as §1
Spodoptera littoralis [3] = experiment: Antifeedant activity against Spodoptera littoralis L6 larvae; format: functional, organism-based
Outline: (§2)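 Choice feeding test on sixth-instar S. littoralis larvae and apterous adult M. persicae. Larvae reared on artificial diet, aphids on bell pepper plants, both at 22 ± 1 °C, >70% RH, 16:8 h L:D. Read-out is percent feeding inhibition (larvae) or settling inhibition (aphids). Actives above 50% went to dose–response, with EC50 taken from linear regression of %FR or %SI on log dose.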

[4] = Cytotoxicity against Spodoptera frugiperda Sf9 cells by MTT assay; format: cell-based; details: read-out: LD50 (the source's name)
Outline: (§3)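 Sf9 cells (S. frugiperda pupal ovarian tissue) and CHO cells were cultured and scored for viability by an adapted MTT colorimetric assay. LD50, the dose giving 50% viability, was calculated for active compounds.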

Myzus persicae = experiment: Antifeedant activity against Myzus persicae; format: functional, organism-based; outline: as §2
[5] = Cytotoxicity against CHO cells by MTT assay; format: cell-based, Cricetulus griseus; details: chinese hamster, read-out: LD50 (the source's name); outline: as §3
Spodoptera littoralis [6] = experiment: Antifeedant activity against Spodoptera littoralis L6 larvae treated orally; format: functional, organism-based; outline: as §1

SMILES	Activity (Spodoptera littoralis [1])	Activity (Spodoptera littoralis [2])	EC50 (Spodoptera littoralis [3])	CC50 [4]	Activity (Myzus persicae)	CC50 [5]	Activity (Spodoptera littoralis [6])
CC(=O)OC[C@]12[C@H](OC(C)=O)[C@H](OC(C)=O)[C@@H]3[C@@H](OC(C)=O)[C@@]14O[C@@]3(C)COC(=O)c1cccnc1C(C)C(C)C(=O)O[C@@H]([C@H](OC(C)=O)[C@@H]2OC(=O)c1ccccc1)[C@]4(C)O (some centres not stated) [MAYTEINE]	112%	146%	> 50 microg/cm2	> 100 µg/mL	inactive	> 100 µg/mL	
CC(=O)OC[C@]12[C@H](OC(C)=O)C(=O)[C@@H]3[C@@H](OC(C)=O)[C@@]14O[C@@]3(C)COC(=O)c1cccnc1CCC(C)(O)C(=O)O[C@@H]([C@H](OC(=O)c1ccccc1)[C@@H]2OC(=O)c1ccccc1)[C@]4(C)O (some centres not stated)	93%	92%	6.6 ×10⁻² ug/cm2	78.7 µg/mL (≈ 87.2 µM)	inactive	> 100 µg/mL	inactive
CC(=O)OC[C@]12[C@H](OC(C)=O)[C@H](OC(C)=O)[C@@H]3[C@@H](OC(C)=O)[C@@]14O[C@@]3(C)COC(=O)c1cccnc1CCC(C)(O)C(=O)O[C@@H]([C@H](OC(=O)c1ccccc1)[C@@H]2OC(C)=O)[C@]4(C)O (some centres not stated) [WILFORDINE]	93%	109%	2.3 ×10⁻⁴ ug/cm2	86.2 µg/mL (≈ 97.6 µM)	inactive	> 100 µg/mL	inactive
CC(=O)OC[C@]12[C@H](OC(C)=O)[C@H](OC(C)=O)[C@@H]3[C@@H](OC(C)=O)[C@@]14O[C@@]3(C)COC(=O)c1cccnc1C(C)C(C)C(=O)O[C@@H]([C@H](O)[C@@H]2OC(C)=O)[C@]4(C)O (some centres not stated)	101%	94%	> 50 microg/cm2	57.5 µg/mL (≈ 75.3 µM)	inactive	> 100 µg/mL	
CC(=O)OC[C@]12[C@H](OC(C)=O)[C@H](OC(C)=O)[C@@H]3[C@@H](OC(C)=O)[C@@]14O[C@@]3(C)COC(=O)c1cccnc1CCC(C)(O)C(=O)O[C@@H]([C@H](OC(=O)c1ccccc1)[C@@H]2OC(=O)c1ccccc1)[C@]4(C)O (some centres not stated)	96%	87%	3.9 ×10⁻² ug/cm2	> 100 µg/mL	inactive	> 100 µg/mL	inactive
CC(=O)OC[C@]12[C@H](OC(C)=O)[C@H](OC(C)=O)[C@@H]3[C@@H](OC(C)=O)[C@@]14O[C@@]3(C)COC(=O)c1cccnc1CCC(C)(O)C(=O)O[C@@H]([C@H](OC(C)=O)[C@@H]2OC(C)=O)[C@]4(C)O (some centres not stated) [ALATUSININE]	111%	125%	1.6 ×10⁻⁴ ug/cm2	73.2 µg/mL (≈ 89.1 µM)	inactive	> 100 µg/mL	inactive
CC(=O)OC[C@]12[C@H](OC(C)=O)[C@H](OC(C)=O)[C@@H]3[C@@H](OC(C)=O)[C@@]14O[C@@]3(C)COC(=O)c1cccnc1C(C)C(C)C(=O)O[C@@H]([C@H](OC(C)=O)[C@@H]2OC(C)=O)[C@]4(C)O (some centres not stated) [EUONYMINE]	105%	102%	> 50 microg/cm2	49.6 µg/mL (≈ 61.6 µM)	inactive	> 100 µg/mL	
CC(=O)OC[C@]12[C@H](OC(C)=O)[C@H](OC(C)=O)[C@@H]3[C@@H](OC(C)=O)[C@@]14O[C@@]3(C)COC(=O)c1cccnc1CCC(C)C(=O)O[C@@H]([C@H](OC(C)=O)[C@@H]2OC(C)=O)[C@]4(C)O (some centres not stated) [EUONINE]	98%	111%	1.8 ×10⁻⁴ ug/cm2	48.4 µg/mL (≈ 60 µM)	inactive	> 100 µg/mL	inactive
CC(=O)OC[C@]12[C@H](OC(C)=O)[C@H](OC(C)=O)[C@@H]3[C@@H](OC(C)=O)[C@@]14O[C@@]3(C)COC(=O)c1cccnc1C(C)C(C)C(=O)O[C@@H]([C@H](O)[C@@H]2OC(=O)c1ccccc1)[C@]4(C)O (some centres not stated) [EBENIFOLINE E I]	83%	81%	0.72 microg/cm2	78.8 µg/mL (≈ 95.4 µM)	inactive	> 100 µg/mL	inactive
CC(=O)OC[C@]12[C@H](OC(C)=O)C(=O)[C@@H]3[C@@H](OC(C)=O)[C@@]14O[C@@]3(C)COC(=O)c1cccnc1CCC(C)(O)C(=O)O[C@@H]([C@H](OC(=O)c1ccccc1)[C@@H]2OC(C)=O)[C@]4(C)O (some centres not stated) [ALATAMINE]	118%	117%	5.2 ×10⁻³ ug/cm2	> 100 µg/mL	inactive	> 100 µg/mL	inactive
